Measured values: article PMC4874862 (ACS chemical biology, 2016)

B1: 6 × His-HIV-1 IN (wild type full-length HIV-1 integrase) (enzyme)
chain: FLDGIDKAQEEHEKYHSNWRAMASDFNLPPVVAKEIVASCDKCQLKGEAMHGQVDCSPGIWQLDCTHLEGKVILVAVHVASGYIEAEVIPAETGQETAYFLLKLAGRWPVKTVHTDNGSNFTSTTVKAACWWAGIKQEFGIPYNPQSQGVIESMNKELKKIIGQVRDQAEHLKTAVQMAVFIHNFKRKGGIGGYSAGERIVDIIATDIQTKELQKQITKIQNFRVYYRDSRDPVWKGPAKLLWKGEGAVVIQDNSDIKVVPRRKAKIIRDYGKQMAGDDCVASRQDED

Experiments:
full-length HIV-1 IN = full-length HIV-1 IN (Human immunodeficiency virus type 1 group M subtype B, UniProt P12497); experiment: DLS analysis of IN multimerization; assay type: biochemical; conditions: 500 nM BI/D or 3 µM LEDGF/p75 added to 200 nM IN, 30 min
In short: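 Recombinant full-length HIV-1 IN, E. coli-expressed with His or FLAG tag, at 200 nM in filtered 50 mM HEPES pH 7.4, 2 mM DTT, 2 mM MgCl2, 1 M NaCl. Test compound (500 nM) or LEDGF/p75 (3 µM) was added for 30 min. In a sequential arm, compound was added for 30 min, then LEDGF/p75 for 30 min more. DLS was recorded at 25 °C and particle size distribution calculated.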

[1] = target: FLAG-LEDGF/p75 (full length) (UniProt O75475 1-530); experiment: AlphaScreen or HTRF
Sequence of FLAG-LEDGF/p75 (full length) (O75475 whole entry): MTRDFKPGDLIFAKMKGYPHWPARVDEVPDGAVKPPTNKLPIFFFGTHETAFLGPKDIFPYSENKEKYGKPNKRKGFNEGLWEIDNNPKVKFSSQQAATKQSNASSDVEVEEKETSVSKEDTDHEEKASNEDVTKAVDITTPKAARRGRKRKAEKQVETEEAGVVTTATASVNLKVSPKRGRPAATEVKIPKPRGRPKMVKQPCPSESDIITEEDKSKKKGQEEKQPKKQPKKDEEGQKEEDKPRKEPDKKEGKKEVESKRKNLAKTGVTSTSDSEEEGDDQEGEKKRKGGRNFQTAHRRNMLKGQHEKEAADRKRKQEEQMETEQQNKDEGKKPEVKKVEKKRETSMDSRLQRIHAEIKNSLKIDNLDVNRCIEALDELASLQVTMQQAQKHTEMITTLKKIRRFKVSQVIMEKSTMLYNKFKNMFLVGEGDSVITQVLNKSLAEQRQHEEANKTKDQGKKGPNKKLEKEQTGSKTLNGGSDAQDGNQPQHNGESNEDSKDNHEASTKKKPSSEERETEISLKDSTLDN

Molecule	estimated particle diameter (DLS) after addition to IN (full-length HIV-1 IN)	Kd [1] [nM]
LEDGF/p75: cellular chromatin associated protein, cofactor that binds the HIV-1 IN tetramer; recombinant, His or FLAG tagged	~ 11 nM	
B1		3.32 ± 0.31
